Test results taken from ChEMBL document CHEMBL1667839, “Discovery of new anti-depressants from structurally novel 5-HT3 receptor antagonists: design, synthesis and pharmacological evaluation of 3-ethoxyquinoxalin-2-carboxamides” (Bioorg Med Chem Lett, 2011).

Key:
Mus musculus [1] = test: Antipsychotic activity in Swiss Albino mouse assessed as spontaneous locomotor score at 1 mg/kg, ip measured for 10 mins by actophotometer; format: functional; conditions: route intraperitoneal
In short: (§1)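 Swiss Albino mice (23 ± 2 g) given compound intraperitoneally in 10% PEG-400 in water; spontaneous locomotor activity counted in an actophotometer over 10 min as locomotor score; n = 8 per group, mean; one-way ANOVA with Dunnett's test versus vehicle-treated group.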

Mus musculus [2] = test: Antidepressant activity in mouse assessed as immobility time at 1 mg/kg, ip by forced swimming test; format: functional; conditions: route intraperitoneal
[3] = molecular target: T1, 5-hydroxytryptamine receptor 3A (Cavia porcellus, UniProt O70212); test: Antagonist activity at 5-HT3 receptor in guinea pig ileum muscle; format: functional, tissue-based; conditions: read-out: pA2 (converted)
T1 sequence (O70212 whole entry): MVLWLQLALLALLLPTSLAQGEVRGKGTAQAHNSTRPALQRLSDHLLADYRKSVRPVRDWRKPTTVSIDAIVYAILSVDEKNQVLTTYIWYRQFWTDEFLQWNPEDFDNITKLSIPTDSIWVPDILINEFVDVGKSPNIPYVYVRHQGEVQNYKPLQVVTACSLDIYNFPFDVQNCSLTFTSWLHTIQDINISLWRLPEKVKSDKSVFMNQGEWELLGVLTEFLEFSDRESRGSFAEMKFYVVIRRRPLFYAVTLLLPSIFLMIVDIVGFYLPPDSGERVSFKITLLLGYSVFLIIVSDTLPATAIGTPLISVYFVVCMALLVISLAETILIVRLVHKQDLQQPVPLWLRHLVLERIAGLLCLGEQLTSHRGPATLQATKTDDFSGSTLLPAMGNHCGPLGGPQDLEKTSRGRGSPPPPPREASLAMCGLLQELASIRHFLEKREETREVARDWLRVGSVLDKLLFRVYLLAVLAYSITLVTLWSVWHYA
In short: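 Longitudinal muscle myenteric plexus preparation from ileum of male Dunkin Hartley guinea pigs (350-400 g); antagonism measured against the 5-HT3 agonist 2-methyl-5-HT and expressed as pA2 by literature methods; mean of two separate experiments.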

Mus musculus [4] = test: Antidepressant activity in Swiss Albino mouse assessed as immobility time at 0.5 mg/kg, ip by forced swimming test (reference value: 165.6 +/- 03.2 sec); format: functional; conditions: route intraperitoneal
Mus musculus [5] = test: Antidepressant activity in Swiss Albino mouse assessed as immobility time at 2 mg/kg, ip by forced swimming test; format: functional; conditions: route intraperitoneal
Mus musculus [6] = test: Antipsychotic activity in Swiss Albino mouse assessed as spontaneous locomotor score at 2 mg/kg, ip measured for 10 mins by actophotometer; format: functional; conditions: route intraperitoneal; in short: as §1
Mus musculus [7] = test: Antipsychotic activity in Swiss Albino mouse assessed as spontaneous locomotor score at 0.5 mg/kg, ip measured for 10 mins by actophotometer; format: functional; conditions: route intraperitoneal; in short: as §1

| Kb [3] [nM] | Structure (SMILES) | Activity (Mus musculus [1]) [score] | Time (Mus musculus [2]) [s] | Time (Mus musculus [4]) [s] | Time (Mus musculus [5]) [s] | Activity (Mus musculus [6]) [score] | Activity (Mus musculus [7]) [score] |
| --- | --- | --- | --- | --- | --- | --- | --- |
| 10000 | CCOc1nc2ccccc2nc1C(=O)N1CCN(c2ccccc2)CC1 | 382 | 134 |  |  |  |  |
| 100 | CCOc1nc2ccccc2nc1C(=O)N1CCN(c2ccccc2OC)CC1 | 360 | 113.3 | 115.3 | 122 | 366 | 351 |
| 158 | CCOc1nc2ccccc2nc1C(=O)N1CCN(c2ccc(OC)cc2)CC1 | 356 | 114.6 | 159 | 121.6 | 361 | 352 |
| 1000 | CCOc1nc2ccccc2nc1C(=O)N1CCN(c2ccc(Cl)cc2)CC1 | 364 | 146.6 |  |  |  |  |
| 251 | CCOc1nc2ccccc2nc1C(=O)N1CCN(c2cccc(Cl)c2)CC1 | 352 | 110.6 | 83.6 | 76.6 | 358 | 361 |
| 7940 | CCOc1nc2ccccc2nc1C(=O)N1CCN(c2cccc(C(F)(F)F)c2)CC1 | 356 | 148 |  |  |  |  |
| 15800 | CCOc1nc2ccccc2nc1C(=O)Nc1cccnc1 | 365 | 144 |  |  |  |  |
| 25100 | CCOc1nc2ccccc2nc1C(=O)N1CCN(Cc2ccccc2)CC1 | 366 | 160 |  |  |  |  |
| 20 | CCOc1nc2ccccc2nc1C(=O)N1CCN(C)CC1 | 350 | 94 | 125 | 130 | 356 | 353 |
| 31.6 | CCOc1nc2ccccc2nc1C(=O)N1CCN(CC)CC1 | 360 | 98 | 159.3 | 128 | 352 | 349 |
| 158 | C=CCN1CCN(C(=O)c2nc3ccccc3nc2OCC)CC1 | 360 | 127 | 152 | 118 | 352 | 345 |
| 126 | CCOc1nc2ccccc2nc1C(=O)NCCN(C)C | 349 | 117.7 | 133.6 | 96 | 343 | 345 |
| 20000 | CCOc1nc2ccccc2nc1C(=O)NCCN(CC)CC | 362 | 162 |  |  |  |  |
| 63.1 | CCOc1nc2ccccc2nc1C(=O)NCCc1c[nH]c2ccccc12 | 350 | 104 | 150.3 | 79.3 | 355 | 366 |
| 10000 | CCOc1nc2ccccc2nc1C(=O)Nc1ccc(N(CC)CC)cc1 | 374 | 145 |  |  |  |  |
|  | Cc1nccn1CC1CCc2c(c3ccccc3n2C)C1=O (stereo not drawn) [ONDANSETRON] | 388 | 100.4 | 130.2 | 95.1 | 400 | 368 |
